Source: ChEMBL document CHEMBL1949580, “Multi-component synthesis and in vitro and in vivo anticancer activity of novel arylmethylene bis-isoxazolo[4,5-b]pyridine-N-oxides” (Eur J Med Chem, 2012)
In brackets after ≈: the same amount, converted by molar mass.

How the values were obtained:
HeLa = experiment: Cytotoxicity against human HeLa cells after 48 hrs by MTT assay; assay type: functional, cell-based
How it was run: (§1)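 Cells in medium with 10% FBS, 5% CO₂, 37 °C, seeded from a 1 × 10⁵ cells/mL suspension. Test solutions from DMSO stocks (final <1% DMSO) added after 24 h. Exposure 48 h, then MTT 2.5 mg/mL for 2 h, formazan dissolved in DMSO, read at 490 nm. IC₅₀ is 50% OD reduction versus untreated, from dose-response curves. Mean of three independent determinations.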

[1] = Cytotoxicity against […] after 48 hrs by MTT assay; assay type: functional, cell-based; details: Mus musculus, Ehrlich; how it was run: as §1
MCF7 = experiment: Cytotoxicity against human MCF7 cells after 48 hrs by MTT assay; assay type: functional, cell-based; details: MCF7, 48 h; how it was run: as §1
[2] = Antitumor activity against […] xenografted in Swiss albino mouse liquid tumor model assessed as change in body weight at 5 mg/kg, ip qd for 9 days measured after 14 days (reference value: 12.2 +/- 0.75 g); assay type: functional, Ehrlich; details: route intraperitoneal
How it was run: (§2)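 EAC cells (0.2 mL of 2 × 10⁶ cells/mouse) injected ip on day 0. Daily ip dosing began 24 h later. Ten mice per group. Tumor volume, packed cell volume and viable tumor cell count read by Trypan blue method, alongside body weight. Values are mean ± SEM versus tumor control. Cisplatin 5 mg/kg served as the positive control.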

[3] = Anticancer activity against […] xenografted in Swiss albino mouse liquid tumor model assessed as host survival at 5 mg/kg, ip qd for 9 days (reference value: 13.7 +/- 0.03 days); assay type: functional, Ehrlich; details: route intraperitoneal
Mus musculus [4] = experiment: Toxicity in human EAC cells xenografted Swiss albino mouse liquid tumor model assessed as change hemoglobin level at 5 mg/kg, ip qd for 9 days (reference value: 5.75 +/- 0.655 mg); assay type: organism-based, Ehrlich; parameters: dose 5 mg/kg, route intraperitoneal; details: in vivo, 216 h
[5] = Anticancer activity against […] xenografted in Swiss albino mouse liquid tumor model assessed as increase in host lifespan at 5 mg/kg, ip qd for 9 days measured after 14 days; assay type: functional, Ehrlich; details: route intraperitoneal
[6] = Anticancer activity against […] xenografted in Swiss albino mouse liquid tumor model assessed as tumor volume at 5 mg/kg, ip qd for 9 days measured after 14 days (reference value: 12.1 +/- 0.89 mL); assay type: functional, Ehrlich; details: route intraperitoneal; how it was run: as §2
[7] = Anticancer activity against […] xenografted in Swiss albino mouse liquid tumor model assessed as packed cell volume at 5 mg/kg, ip qd for 9 days measured after 14 days by trypan blue staining (reference value: 2.75 +/- 0.49 mm); assay type: functional, Ehrlich; details: route intraperitoneal; how it was run: as §2
[8] = Anticancer activity against […] xenografted in Swiss albino mouse liquid tumor model assessed as viable tumor cells per 10^7 cells at 5 mg/kg, ip qd for 9 days measured after 14 days by trypan blue staining (reference value: 6.39 +/- 0.51 10^7/mL); assay type: functional, Ehrlich; details: route intraperitoneal; how it was run: as §2
[9] = Antitumor activity against […] xenografted in Swiss albino mouse liquid tumor model assessed as change in body weight at 10 mg/kg, ip qd for 9 days measured after 14 days (reference value: 12.2 +/- 0.75 g); assay type: functional, Ehrlich; details: route intraperitoneal; how it was run: as §2
[10] = Anticancer activity against […] xenografted in Swiss albino mouse liquid tumor model assessed as host survival at 10 mg/kg, ip qd for 9 days (reference value: 13.7 +/- 0.03 days); assay type: functional, Ehrlich; details: route intraperitoneal
Mus musculus [11] = experiment: Toxicity in […] xenografted Swiss albino mouse liquid tumor model assessed as change hemoglobin level at 10 mg/kg, ip qd for 9 days (reference value: 5.75 +/- 0.655 mg); assay type: organism-based, Ehrlich; parameters: dose 10 mg/kg, route intraperitoneal; details: in vivo, 216 h
[12] = Anticancer activity against […] xenografted in Swiss albino mouse liquid tumor model assessed as increase in host lifespan at 10 mg/kg, ip qd for 9 days measured after 14 days; assay type: functional, Ehrlich; details: route intraperitoneal
[13] = Anticancer activity against […] xenografted in Swiss albino mouse liquid tumor model assessed as tumor volume at 10 mg/kg, ip qd for 9 days measured after 14 days (reference value: 12.1 +/- 0.89 mL); assay type: functional, Ehrlich; details: route intraperitoneal; how it was run: as §2
[14] = Anticancer activity against […] xenografted in Swiss albino mouse liquid tumor model assessed as packed cell volume at 10 mg/kg, ip qd for 9 days measured after 14 days by trypan blue staining (reference value: 2.75 +/- 0.49 mm); assay type: functional, Ehrlich; details: route intraperitoneal; how it was run: as §2
[15] = Anticancer activity against […] xenografted in Swiss albino mouse liquid tumor model assessed as viable tumor cells per 10^7 cells at 10 mg/kg, ip qd for 9 days measured after 14 days by trypan blue staining (reference value: 6.39 +/- 0.51 10^7/mL); assay type: functional, Ehrlich; details: route intraperitoneal; how it was run: as §2
Mus musculus [16] = experiment: Toxicity in human EAC cells xenografted Swiss albino mouse liquid tumor model assessed as change in RBC cell count at 5 mg/kg, ip qd for 9 days (reference value: 2.74 +/- 0.081 million/mm3); assay type: organism-based, Ehrlich; parameters: dose 5 mg/kg, route intraperitoneal; details: in vivo, 216 h
Mus musculus [17] = experiment: Toxicity in […] xenografted Swiss albino mouse liquid tumor model assessed as change WBC cell count at 5 mg/kg, ip qd for 9 days (reference value: 20.6 +/- 0.545 10^3/mm3); assay type: organism-based, Ehrlich; parameters: dose 5 mg/kg, route intraperitoneal; details: in vivo, 216 h
Mus musculus [18] = experiment: Toxicity in human EAC cells xenografted Swiss albino mouse liquid tumor model assessed as change in RBC cell count at 10 mg/kg, ip qd for 9 days (reference value: 2.74 +/- 0.081 million/mm3); assay type: organism-based, Ehrlich; parameters: dose 10 mg/kg, route intraperitoneal; details: in vivo, 216 h
Mus musculus [19] = experiment: Toxicity in […] xenografted Swiss albino mouse liquid tumor model assessed as change WBC cell count at 10 mg/kg, ip qd for 9 days (reference value: 20.6 +/- 0.545 10^3/mm3); assay type: organism-based, Ehrlich; parameters: dose 10 mg/kg, route intraperitoneal; details: in vivo, 216 h
Mus musculus [20] = experiment: Toxicity in human EAC cells xenografted Swiss albino mouse liquid tumor model assessed as change in lymphocyte cell count at 5 mg/kg, ip qd for 9 days (reference value: 23 +/- 0.567 %); assay type: organism-based, Ehrlich; parameters: dose 5 mg/kg, route intraperitoneal; details: in vivo, 216 h
Mus musculus [21] = experiment: Toxicity in human EAC cells xenografted Swiss albino mouse liquid tumor model assessed as change in lymphocyte cell count at 10 mg/kg, ip qd for 9 days (reference value: 23 +/- 0.567 %); assay type: organism-based, Ehrlich; parameters: dose 10 mg/kg, route intraperitoneal; details: in vivo, 216 h
Mus musculus [22] = experiment: Toxicity in human EAC cells xenografted Swiss albino mouse liquid tumor model assessed as change in neutrophil cell count at 5 mg/kg, ip qd for 9 days (reference value: 73 +/- 1.25 %); assay type: organism-based, Ehrlich; parameters: dose 5 mg/kg, route intraperitoneal; details: in vivo, 216 h
Mus musculus [23] = experiment: Toxicity in human EAC cells xenografted Swiss albino mouse liquid tumor model assessed as change in neutrophil cell count at 10 mg/kg, ip qd for 9 days (reference value: 73 +/- 1.25 %); assay type: organism-based, Ehrlich; parameters: dose 10 mg/kg, route intraperitoneal; details: in vivo, 216 h
Mus musculus [24] = experiment: Toxicity in […] xenografted Swiss albino mouse liquid tumor model assessed as change in monocytes cell count at 5 mg/kg, ip qd for 9 days (reference value: 2.4 +/- 0.12 %); assay type: organism-based, Ehrlich; parameters: dose 5 mg/kg, route intraperitoneal; details: in vivo, 216 h
Mus musculus [25] = experiment: Toxicity in human EAC cells xenografted Swiss albino mouse liquid tumor model assessed as change in monocytes cell count at 10 mg/kg, ip qd for 9 days (reference value: 2.4 +/- 0.12 %); assay type: organism-based, Ehrlich; parameters: dose 10 mg/kg, route intraperitoneal; details: in vivo, 216 h

Cc1noc2c(C(c3ccc(Cl)cc3)c3c(-c4ccccc4)c[n+]([O-])c4c(C)noc34)c(-c3ccccc3)c[n+]([O-])c12
IC50 (HeLa): 70.7 µg/mL (≈ 123 µM)
IC50 [1]: 60.6 µg/mL (≈ 105 µM)
IC50 (MCF7): 74.3 µg/mL (≈ 129 µM)

Cc1ccc(-c2c[n+]([O-])c3c(C)noc3c2C(c2ccccc2)c2c(-c3ccc(C)cc3)c[n+]([O-])c3c(C)noc23)cc1
IC50 (HeLa): 42 µg/mL (≈ 73.9 µM)
IC50 [1]: 48.4 µg/mL (≈ 85.2 µM)
IC50 (MCF7): 44.3 µg/mL (≈ 77.9 µM)

Cc1noc2c(C(c3ccccc3)c3c(-c4ccccc4O)c[n+]([O-])c4c(C)noc34)c(-c3ccccc3O)c[n+]([O-])c12
IC50 (HeLa): 32.8 µg/mL (≈ 57.3 µM)
IC50 [1]: 36.3 µg/mL (≈ 63.4 µM)
IC50 (MCF7): 33.5 µg/mL (≈ 58.6 µM)
Activity [2]: 11 g
MST [3]: 14.8 days
Activity (Mus musculus [4]): 5.96 mg
Activity [5]: 8.02%
Activity [6]: 10.69 mL
Activity [7]: 2.13 mm
Activity [8]: 5.21 ×10⁷ /ml
Activity [9]: 8.89 g
MST [10]: 18 days
Activity (Mus musculus [11]): 7.02 mg
Activity [12]: 31.38%
Activity [13]: 8.29 mL
Activity [14]: 1.69 mm
Activity [15]: 4.07 ×10⁷ /ml
Activity (Mus musculus [16]): 2.72 million/mm3
Activity (Mus musculus [17]): 19.9 ×10³ /mm3
Activity (Mus musculus [18]): 3.3 million/mm3
Activity (Mus musculus [19]): 18.8 ×10³ /mm3
Activity (Mus musculus [20]): 26%
Activity (Mus musculus [21]): 40%
Activity (Mus musculus [22]): 65%
Activity (Mus musculus [23]): 51%
Activity (Mus musculus [24]): 2.3%
Activity (Mus musculus [25]): 1.9%

Cc1noc2c(C(c3ccccc3)c3c(-c4ccc(Cl)cc4)c[n+]([O-])c4c(C)noc34)c(-c3ccc(Cl)cc3)c[n+]([O-])c12
IC50 (HeLa): 70.2 µg/mL (≈ 115 µM)
IC50 [1]: 78.3 µg/mL (≈ 129 µM)
IC50 (MCF7): 79 µg/mL (≈ 130 µM)

Cc1noc2c(C(c3ccccc3)c3c(-c4ccc([N+](=O)[O-])cc4)c[n+]([O-])c4c(C)noc34)c(-c3ccc([N+](=O)[O-])cc3)c[n+]([O-])c12
IC50 (HeLa): 80 µg/mL (≈ 127 µM)
IC50 [1]: 75.5 µg/mL (≈ 120 µM)
IC50 (MCF7): 76.2 µg/mL (≈ 121 µM)
